In ChEMBL document CHEMBL4152390, “Discovery of the First-in-Class Dual Histone Deacetylase-Proteasome Inhibitor” (J Med Chem, 2018):
The source made the active and inactive calls. The rule behind the calls is not given here.

Assays:
[1] = biological target: Histone deacetylase 3/Nuclear receptor corepressor 2 (HDAC3/NCoR2) (Homo sapiens, UniProt O15379); type: ADME, cell-based
[2] = biological target: T1, Protein deacetylase HDAC6 (Homo sapiens, UniProt Q9UBN7); assay: Inhibition of N-terminal GST-tagged recombinant human HDAC6 expressed in baculovirus infected insect cells using RHKK(Ac)AMC as substrate by fluorescence-based assay
T1 sequence (Q9UBN7 whole entry): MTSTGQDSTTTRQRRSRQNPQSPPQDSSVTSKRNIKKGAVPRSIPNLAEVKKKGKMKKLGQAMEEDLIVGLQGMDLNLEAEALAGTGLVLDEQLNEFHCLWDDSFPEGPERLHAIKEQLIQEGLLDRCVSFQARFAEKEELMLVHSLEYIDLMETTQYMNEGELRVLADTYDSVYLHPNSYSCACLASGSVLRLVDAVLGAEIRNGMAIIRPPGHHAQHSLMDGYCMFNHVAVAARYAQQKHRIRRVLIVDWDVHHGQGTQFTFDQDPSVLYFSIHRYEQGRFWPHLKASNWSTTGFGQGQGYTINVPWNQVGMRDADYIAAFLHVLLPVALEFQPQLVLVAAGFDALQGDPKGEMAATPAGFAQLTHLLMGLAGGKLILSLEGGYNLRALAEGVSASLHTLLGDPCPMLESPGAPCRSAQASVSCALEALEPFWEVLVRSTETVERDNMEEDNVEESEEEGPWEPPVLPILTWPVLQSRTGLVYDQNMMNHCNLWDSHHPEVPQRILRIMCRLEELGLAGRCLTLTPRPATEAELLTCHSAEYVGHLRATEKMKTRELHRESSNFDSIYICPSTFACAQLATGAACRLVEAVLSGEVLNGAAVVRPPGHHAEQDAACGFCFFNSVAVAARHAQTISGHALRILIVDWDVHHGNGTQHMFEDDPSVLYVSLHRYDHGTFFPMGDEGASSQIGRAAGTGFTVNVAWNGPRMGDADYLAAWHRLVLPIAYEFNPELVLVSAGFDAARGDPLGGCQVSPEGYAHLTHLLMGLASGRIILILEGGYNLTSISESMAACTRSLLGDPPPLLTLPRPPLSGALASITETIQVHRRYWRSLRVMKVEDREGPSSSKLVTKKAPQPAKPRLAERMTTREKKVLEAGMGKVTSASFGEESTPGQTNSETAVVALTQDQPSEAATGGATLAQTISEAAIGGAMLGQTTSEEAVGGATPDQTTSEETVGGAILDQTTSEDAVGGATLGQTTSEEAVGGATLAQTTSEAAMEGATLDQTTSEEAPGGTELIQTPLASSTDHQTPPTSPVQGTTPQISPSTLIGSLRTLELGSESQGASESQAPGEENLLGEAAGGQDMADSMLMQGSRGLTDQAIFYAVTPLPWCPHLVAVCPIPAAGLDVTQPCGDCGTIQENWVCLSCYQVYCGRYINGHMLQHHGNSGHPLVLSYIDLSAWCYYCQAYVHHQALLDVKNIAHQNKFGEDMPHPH

[3] = biological target: T2, Protein deacetylase HDAC6 (Homo sapiens) (UniProt Q9UBN7); assay: Inhibition of HDAC6 in human HL60 cells assessed as increase in acetyl-alpha tubulin expression at 0.1 to 10 uM after 24 hrs by immunoblot assay; type: cell-based
T2 sequence (whole entry): T1 sequence (Q9UBN7 whole entry)
Procedure, shortened: (§1)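 Cells exposed for 24 h at indicated concentrations; lysates immunoblotted for acetyl-α-tubulin, acetyl-histone H3, PARP, with GAPDH as loading control.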

[4] = biological target: T2, Protein deacetylase HDAC6 (Homo sapiens); assay: Inhibition of HDAC6 in imatinib-resistant human SUP-B15 cells assessed as increase in acetyl-alpha tubulin expression at 0.1 to 10 uM after 24 hrs by immunoblot assay; type: cell-based
Procedure, shortened: as §1

SUP-B15 = assay: Inhibition of HDAC6/chymotrypsin-like activity of 20S proteasome in imatinib-resistant human SUP-B15 cells assessed as increase in cleaved PARP expression at 0.1 to 10 uM after 24 hrs by immunoblot assay; type: cell-based
Procedure, shortened: as §1

[5] = biological target: Proteasome Macropain subunit (Homo sapiens) (UniProt P49721); assay: Inhibition of trypsin-like activity of 20S proteasome in human HL60 cells at 4 nM to 25 uM using Z-LRR-aminoluciferin as substrate after 2 hrs by proteasome-Glo assay; type: cell-based
[6] = biological target: Proteasome Macropain subunit (Homo sapiens) (UniProt P49721); assay: Inhibition of trypsin-like activity of 20S proteasome in human imatinib-resistant SUP-B15 cells at 4 nM to 25 uM using Z-LRR-aminoluciferin as substrate after 2 hrs by proteasome-Glo assay; type: cell-based
[7] = Cytotoxicity against human RPMI18226 cells after 72 hrs by CellTiter-Glo luminescent cell viability assay; type: functional, cell-based; conditions: RPMI18226, 72 h
[8] = Cytotoxicity against human BCP-ALL cells derived from patient 1 after 72 hrs by CellTiter-Glo luminescent cell viability assay; type: functional, cell-based
SEM cells [9] = assay: Cell cycle arrest in human SEM cells assessed as reduction in cell levels at G2/M phase at IC50 to 2 times IC50 after 48 hrs by propidium iodide staining-based FACS analysis; type: functional
SEM cells [10] = assay: Inhibition of HDAC6/chymotrypsin-like activity of 20S proteasome in human SEM cells assessed as increase in HSP40 protein expression at 0.1 to 10 uM after 18 hrs by Western blot assay; type: cell-based
Procedure, shortened: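 Cells treated 18 h at indicated concentrations; lysates analysed by western blot for heat shock (Grp94, HSP70, HSP40, HSP27), UPR (BIP, ATF4, ATF6, pJNK) and autophagy (LC3B, p62) proteins.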

Proteasome Macropain subunit (Homo sapiens), sequence (P49721 whole entry): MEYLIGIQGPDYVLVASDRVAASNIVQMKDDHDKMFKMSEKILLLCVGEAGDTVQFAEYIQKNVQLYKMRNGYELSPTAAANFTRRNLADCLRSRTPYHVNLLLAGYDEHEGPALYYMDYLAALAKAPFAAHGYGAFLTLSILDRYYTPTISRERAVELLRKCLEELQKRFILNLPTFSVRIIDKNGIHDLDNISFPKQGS
Histone deacetylase 3/Nuclear receptor corepressor 2 (HDAC3/NCoR2), sequence (O15379 whole entry): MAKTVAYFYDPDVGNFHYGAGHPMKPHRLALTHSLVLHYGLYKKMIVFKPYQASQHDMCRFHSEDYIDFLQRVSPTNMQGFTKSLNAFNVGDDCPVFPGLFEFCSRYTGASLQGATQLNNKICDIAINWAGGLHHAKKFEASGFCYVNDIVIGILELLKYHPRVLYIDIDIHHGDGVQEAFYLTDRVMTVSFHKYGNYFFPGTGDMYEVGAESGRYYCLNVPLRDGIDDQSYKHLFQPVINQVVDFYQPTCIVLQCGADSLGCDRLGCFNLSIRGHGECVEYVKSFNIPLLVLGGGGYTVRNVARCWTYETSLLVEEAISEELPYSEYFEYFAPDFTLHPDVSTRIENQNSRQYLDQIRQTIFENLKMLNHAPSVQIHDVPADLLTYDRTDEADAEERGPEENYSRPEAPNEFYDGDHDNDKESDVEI
Histone deacetylase 3/Nuclear receptor corepressor 2 (HDAC3/NCoR2), sequence (Q9Y618 whole entry, further chain): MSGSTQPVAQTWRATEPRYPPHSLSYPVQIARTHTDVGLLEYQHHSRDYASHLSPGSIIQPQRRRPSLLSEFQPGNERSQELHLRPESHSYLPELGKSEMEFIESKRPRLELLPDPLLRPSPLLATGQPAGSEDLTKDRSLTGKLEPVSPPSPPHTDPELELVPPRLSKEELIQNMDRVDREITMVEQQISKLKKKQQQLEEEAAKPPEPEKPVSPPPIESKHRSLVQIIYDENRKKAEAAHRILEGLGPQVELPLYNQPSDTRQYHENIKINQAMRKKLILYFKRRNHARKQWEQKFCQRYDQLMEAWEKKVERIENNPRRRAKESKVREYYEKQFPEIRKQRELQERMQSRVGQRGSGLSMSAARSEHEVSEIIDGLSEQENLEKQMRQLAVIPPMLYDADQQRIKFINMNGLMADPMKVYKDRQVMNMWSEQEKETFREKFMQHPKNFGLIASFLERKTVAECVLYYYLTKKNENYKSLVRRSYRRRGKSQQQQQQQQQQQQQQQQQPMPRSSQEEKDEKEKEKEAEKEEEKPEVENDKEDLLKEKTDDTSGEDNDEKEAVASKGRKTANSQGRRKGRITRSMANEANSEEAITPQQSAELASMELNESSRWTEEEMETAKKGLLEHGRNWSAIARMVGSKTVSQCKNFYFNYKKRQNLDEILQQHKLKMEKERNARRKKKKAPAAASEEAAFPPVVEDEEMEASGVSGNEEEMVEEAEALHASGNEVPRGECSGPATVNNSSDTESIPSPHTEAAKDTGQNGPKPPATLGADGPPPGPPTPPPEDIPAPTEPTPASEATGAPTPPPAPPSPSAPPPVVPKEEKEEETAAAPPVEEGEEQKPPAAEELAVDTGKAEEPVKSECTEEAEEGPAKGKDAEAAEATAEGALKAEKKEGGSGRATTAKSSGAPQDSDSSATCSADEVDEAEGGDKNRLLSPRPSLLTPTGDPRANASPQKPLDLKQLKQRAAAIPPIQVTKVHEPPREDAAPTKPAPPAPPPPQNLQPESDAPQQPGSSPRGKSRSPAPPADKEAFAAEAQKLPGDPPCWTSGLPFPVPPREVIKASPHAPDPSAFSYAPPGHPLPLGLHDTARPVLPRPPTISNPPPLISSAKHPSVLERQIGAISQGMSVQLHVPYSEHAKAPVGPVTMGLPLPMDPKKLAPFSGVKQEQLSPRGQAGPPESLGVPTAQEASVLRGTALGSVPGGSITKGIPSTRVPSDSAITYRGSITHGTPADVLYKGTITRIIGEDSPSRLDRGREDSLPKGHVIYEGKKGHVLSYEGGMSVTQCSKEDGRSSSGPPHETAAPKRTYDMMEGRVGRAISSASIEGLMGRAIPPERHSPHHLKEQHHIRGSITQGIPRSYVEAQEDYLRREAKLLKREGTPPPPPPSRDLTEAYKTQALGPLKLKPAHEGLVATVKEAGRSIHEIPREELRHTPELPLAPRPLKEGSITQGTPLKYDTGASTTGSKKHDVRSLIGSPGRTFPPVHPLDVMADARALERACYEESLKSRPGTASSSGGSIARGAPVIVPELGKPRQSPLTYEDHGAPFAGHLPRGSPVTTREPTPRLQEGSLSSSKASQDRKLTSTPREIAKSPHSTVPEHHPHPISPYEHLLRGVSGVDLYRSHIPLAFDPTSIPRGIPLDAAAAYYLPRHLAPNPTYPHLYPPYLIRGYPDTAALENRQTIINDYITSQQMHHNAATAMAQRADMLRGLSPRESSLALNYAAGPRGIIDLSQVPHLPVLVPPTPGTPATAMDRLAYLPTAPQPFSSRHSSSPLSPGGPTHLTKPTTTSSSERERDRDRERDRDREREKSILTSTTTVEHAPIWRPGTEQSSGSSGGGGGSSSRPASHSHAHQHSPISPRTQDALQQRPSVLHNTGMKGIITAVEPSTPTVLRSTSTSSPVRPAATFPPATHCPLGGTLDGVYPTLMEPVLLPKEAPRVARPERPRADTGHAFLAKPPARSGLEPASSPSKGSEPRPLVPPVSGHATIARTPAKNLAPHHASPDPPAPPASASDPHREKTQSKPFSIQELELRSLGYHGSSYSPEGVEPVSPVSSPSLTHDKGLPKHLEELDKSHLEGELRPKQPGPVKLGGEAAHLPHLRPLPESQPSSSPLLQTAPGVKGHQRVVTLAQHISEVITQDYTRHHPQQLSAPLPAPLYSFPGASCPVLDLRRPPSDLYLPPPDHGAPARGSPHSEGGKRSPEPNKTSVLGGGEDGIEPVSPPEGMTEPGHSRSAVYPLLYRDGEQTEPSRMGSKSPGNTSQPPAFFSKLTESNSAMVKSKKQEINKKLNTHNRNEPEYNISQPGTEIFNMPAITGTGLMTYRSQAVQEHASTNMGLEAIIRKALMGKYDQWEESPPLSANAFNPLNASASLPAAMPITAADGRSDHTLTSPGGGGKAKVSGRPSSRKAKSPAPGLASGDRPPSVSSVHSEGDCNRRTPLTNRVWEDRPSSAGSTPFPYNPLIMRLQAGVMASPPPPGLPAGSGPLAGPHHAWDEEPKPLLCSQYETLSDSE

Structure (SMILES): C[C@H](NC(=O)[C@H](CC(=O)NCC(C)(C)C)NC(=O)c1ccc(C(=O)NO)cc1)C(=O)NCc1ccccc1
- IC50 [1]: 15 µM
- IC50 [2]: 0.27 µM
- inhibition [3]: Active
- inhibition [4]: Active
- inhibition (SUP-B15): Active
- inhibition [5]: inactive
- inhibition [6]: inactive
- IC50 [7]: 1.75 µM
- IC50 [8]: 2.06 µM
- Activity (SEM cells [9]): Active
- inhibition (SEM cells [10]): Active
